In ChEMBL document CHEMBL1123914, “6-Methylergoline-8-carboxylic acid esters as serotonin antagonists: N1-substituent effects on 5HT2 receptor affinity” (J Med Chem, 1987):

The compounds below were run against T1, Serotonin 2 (5-HT2) receptor (Rattus norvegicus) (UniProt P30994+P08909+P14842) (assay: Affinity towards 5-hydroxytryptamine 2 receptor by measuring its ability to antagonize serotonin-induced contractions in the rat jugular vein; no appreciable 5-HT2 receptor affinity).
Method in brief: (§1)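 Rat external jugular vein rings, cannulated and mounted between two L-shaped needles on a force transducer in Krebs bicarbonate buffer. Tissues equilibrated 1–2 h. After control cumulative serotonin contraction curves, vessels were incubated with antagonist for 1 h and the serotonin curves repeated. K_B = [B]/(dose ratio − 1), where dose ratio is agonist ED50 with antagonist over control ED50. Reported as −log K_B.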

T1 sequence (P08909 whole entry, looked up): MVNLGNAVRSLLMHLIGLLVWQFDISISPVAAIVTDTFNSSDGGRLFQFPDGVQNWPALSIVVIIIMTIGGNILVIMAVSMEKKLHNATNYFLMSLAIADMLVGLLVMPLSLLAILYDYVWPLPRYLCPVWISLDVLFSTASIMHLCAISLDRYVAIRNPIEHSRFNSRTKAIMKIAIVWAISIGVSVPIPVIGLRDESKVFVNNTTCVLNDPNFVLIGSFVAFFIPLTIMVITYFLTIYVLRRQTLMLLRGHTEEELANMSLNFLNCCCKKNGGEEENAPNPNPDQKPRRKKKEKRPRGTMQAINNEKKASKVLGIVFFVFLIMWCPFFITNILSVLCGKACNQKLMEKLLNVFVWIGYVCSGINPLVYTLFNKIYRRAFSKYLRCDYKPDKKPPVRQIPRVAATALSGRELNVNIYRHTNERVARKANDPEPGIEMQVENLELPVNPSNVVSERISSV
T1 sequence (P14842 whole entry, looked up): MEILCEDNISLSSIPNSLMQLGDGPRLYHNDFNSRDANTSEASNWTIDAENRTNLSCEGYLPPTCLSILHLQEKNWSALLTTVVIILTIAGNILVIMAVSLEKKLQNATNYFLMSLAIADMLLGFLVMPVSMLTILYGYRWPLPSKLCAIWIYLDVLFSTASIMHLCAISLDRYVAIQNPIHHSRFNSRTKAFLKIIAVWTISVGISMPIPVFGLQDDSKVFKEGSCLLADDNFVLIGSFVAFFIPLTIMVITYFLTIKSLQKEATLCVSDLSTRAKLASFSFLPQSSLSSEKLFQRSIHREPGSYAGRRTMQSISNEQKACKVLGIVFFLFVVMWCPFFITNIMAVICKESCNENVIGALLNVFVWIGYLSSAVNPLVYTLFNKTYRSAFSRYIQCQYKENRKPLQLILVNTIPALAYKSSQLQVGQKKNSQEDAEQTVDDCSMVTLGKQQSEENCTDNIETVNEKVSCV
T1 sequence (P30994 whole entry, looked up): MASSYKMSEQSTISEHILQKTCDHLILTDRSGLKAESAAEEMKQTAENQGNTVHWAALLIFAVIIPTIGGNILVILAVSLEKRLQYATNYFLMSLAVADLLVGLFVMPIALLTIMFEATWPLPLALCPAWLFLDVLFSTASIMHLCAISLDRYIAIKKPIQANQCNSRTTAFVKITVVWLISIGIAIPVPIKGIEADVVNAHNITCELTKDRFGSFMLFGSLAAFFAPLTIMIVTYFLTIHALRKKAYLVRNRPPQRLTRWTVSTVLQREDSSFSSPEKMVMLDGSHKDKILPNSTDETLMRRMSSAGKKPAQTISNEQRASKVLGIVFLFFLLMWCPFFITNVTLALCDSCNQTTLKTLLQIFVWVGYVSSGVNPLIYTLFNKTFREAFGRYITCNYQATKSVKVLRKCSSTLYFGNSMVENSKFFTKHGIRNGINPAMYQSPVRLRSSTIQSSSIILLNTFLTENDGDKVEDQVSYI

`CCC(CC)n1cc2c3c(cccc31)C1CC(C(=O)OC)CN(C)C1C2` (stereo not given) and `CCC(CC)n1cc2c3c(cccc31)C1CC(C(=O)OC(C)C(C)O)CN(C)C1C2` (stereo not given) cannot be ordered by -Log KB: under 7 for the first, under 7 for the second.

`CC(O)C(C)OC(=O)C1CC2c3cccc4c3c(cn4C3CCCC3)CC2N(C)C1` (stereo not given) was tested, and the -Log KB was under 7.

Each compound was assayed against T1, Serotonin 2 (5-HT2) receptor (Rattus norvegicus) (assay: Affinity towards 5-hydroxytryptamine 2 receptor by measuring its ability to antagonize serotonin-induced contractions in the rat jugular vein.).
Method in brief: as §1

First: COC(=O)C1CC2c3cccc4c3c(cn4Cc3ccccc3)CC2N(C)C1 (stereo not given)
Second: CN1CC(C(=O)OCCO)CC2c3cccc4c3c(cn4Cc3ccccc3)CC21 (stereo not given)
The -Log KB of the first is lower: 7.64 for the first, 8.12 for the second.

Going from `COC(=O)C1CC2c3cccc4[nH]cc(c34)CC2N(C)C1` (stereo not given) to `CN1CC(C(=O)OCCO)CC2c3cccc4[nH]cc(c34)CC21` (stereo not given), the -Log KB falls from 8.1 to 7.62.

First: CC(C)Cn1cc2c3c(cccc31)C1CC(C(=O)OCCO)CN(C)C1C2 (stereo not given)
Second: CC(C)n1cc2c3c(cccc31)C1CC(C(=O)OCCO)CN(C)C1C2 (stereo not given)
The -Log KB of the first is lower: 7.42 for the first, 9.13 for the second.

Compared with `CC(O)C(C)OC(=O)C1CC2c3cccc4[nH]cc(c34)CC2N(C)C1` (stereo not given), `CC(O)C(C)OC(=O)C1CC2c3cccc4c3c(cn4C)CC2N(C)C1` (stereo not given) is higher in -Log KB: 8.42 for the first, 9.26 for the second.

`CCc1c(C)n(CC)c2ccc(N(C)C)cc12` and `CCc1c(C)n(C)c2ccc(N(C)C)cc12` are within 0.2 log units of each other in -Log KB: 6.45 for the first, 6.51 for the second.

First: CN1CC(C(=O)OCCO)CC2c3cccc4c3c(cn4C)CC21 (stereo not given)
Second: COC(=O)C1CC2c3cccc4c3c(cn4C)CC2N(C)C1 (stereo not given)
The -Log KB of the first is higher: 8.63 for the first, 8.23 for the second.

Going from `CC(C)Cn1cc2c3c(cccc31)C1CC(C(=O)OC(C)C(C)O)CN(C)C1C2` (stereo not given) to `CC(O)C(C)OC(=O)C1CC2c3cccc4c3c(cn4C(C)C)CC2N(C)C1` (stereo not given), the -Log KB rises from 7.53 to 9.76.

Going from `CCCCCCCCn1cc2c3c(cccc31)C1CC(C(=O)OC(C)C(C)O)CN(C)C1C2` (stereo not given) to `CCCn1cc2c3c(cccc31)C1CC(C(=O)OC(C)C(C)O)CN(C)C1C2` (stereo not given), the -Log KB rises from under 7 to 8.34.

First: C=CCn1cc2c3c(cccc31)C1CC(C(=O)OCCO)CN(C)C1C2 (stereo not given)
Second: C=CCn1cc2c3c(cccc31)C1CC(C(=O)OC)CN(C)C1C2 (stereo not given)
The -Log KB of the first is higher: 8.17 for the first, 7.89 for the second.

First: CC(O)C(C)OC(=O)C1CC2c3cccc4c3c(cn4Cc3ccccc3)CC2N(C)C1 (stereo not given)
Second: CCn1cc2c3c(cccc31)C1CC(C(=O)OC(C)C(C)O)CN(C)C1C2 (stereo not given)
The -Log KB of the first is lower: 7.37 for the first, 8.9 for the second.

First: CC(O)C(C)OC(=O)C1CC2c3cccc4c3c(cn4C3CCCCCC3)CC2N(C)C1 (stereo not given)
Second: COC(=O)C1CC2c3cccc4c3c(cn4C(C)C)CC2N(C)C1 (stereo not given)
The -Log KB of the first is lower: 7.45 for the first, 8.29 for the second.

Compared with `COC(=O)C1CC2c3cccc4c3c(cn4CC(C)C)CC2N(C)C1` (stereo not given), `CCn1cc2c3c(cccc31)C1CC(C(=O)OC)CN(C)C1C2` (stereo not given) is higher in -Log KB: 7.57 for the first, 8.12 for the second.

First: CCc1c(C)[nH]c2ccc(N(C)C)cc12
Second: CCc1c(C)n(C(C)C)c2ccc(N(C)C)cc12
The -Log KB of the first is lower: 4.93 for the first, 7.28 for the second.

With `CCCn1cc2c3c(cccc31)C1CC(C(=O)OC)CN(C)C1C2` (stereo not given) the -Log KB was 7.72.
